Data: ChEMBL document CHEMBL3877244, “Synthesis and biological evaluation of new aryl-alkyl(alkenyl)-4-benzylpiperidines, novel Sigma Receptor (SR) modulators, as potential anticancer-agents” (Eur J Med Chem, 2016)
Calls of active or inactive are those of the source. No cut-off for these calls is given here.

Legend:
[1] = Induction of apoptosis in human Paca3 cells assessed as necrotic cells in presence of 10% fetal calf serum at 25 uM after 24 hrs by annexin V-FITC/propidium iodide staining-based flow cytometry (reference value: 0.6 +/- 0.4%); assay type: functional
[2] = Cytotoxicity against human LNCAP cells assessed as reduction in cell viability after 24 hrs in absence of 10% fetal calf serum by MTS assay; assay type: functional, cell-based
Method in brief: (§1)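 Cells starved 24 h in low-glucose medium without FCS, then treated 24 h with compound in serum-free conditions. MTS read-out, OD 490 nm, expressed as percent of untreated control. IC50 read graphically from the dose-response plot. Three independent experiments in octuplicate.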

[3] = Induction of apoptosis in human Paca3 cells assessed as viable cells in presence of 10% fetal calf serum at 25 uM after 24 hrs by annexin V-FITC/propidium iodide staining-based flow cytometry (reference value: 89.9 +/- 0.1%); assay type: functional
[4] = Induction of apoptosis in human Paca3 cells assessed as early apoptotic cells in absence of 10% fetal calf serum at 10 uM after 24 hrs by annexin V-FITC/propidium iodide staining-based flow cytometry (reference value: 3.5 +/- 0.7%); assay type: functional
[5] = Cytotoxicity against human LNCAP cells assessed as reduction in cell viability after 24 hrs in presence of 10% fetal calf serum by MTS assay; assay type: functional, cell-based
Method in brief: (§2)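 Cells in exponential growth, 3×10^3 per well, in medium with 10% FCS. Capan-2, PaCa3, MDA-MB 231, SUM 159 and PC3 were grown in DMEM/Ham's F12 with glutamine 2 mM and insulin 10 µg/ml. U87 was grown in EMEM and LNCaP in RPMI, each with glutamine. Compound 0.1–100 µM, continuous exposure (24 h; 48 h for the 48 h lines). MTS, OD 490 nm. IC50 read graphically. Three independent experiments in octuplicate.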

[6] = Cytotoxicity against human PC3 cells assessed as reduction in cell viability after 24 hrs in presence of 10% fetal calf serum by MTS assay; assay type: functional, cell-based; details: PC-3, 24 h; method in brief: as §2
[7] = target: Sigma non-opioid intracellular receptor 1 (Rattus norvegicus) (UniProt Q9R0C9); test: Antagonist activity at sigma 1 receptor in rat PC12 cells assessed as inhibition of NGF-induced neurite outgrowth at 2.5 to 10 uM after 96 hrs; assay type: cell-based; details: PC-12
Method in brief: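 PC12 cells grown in RPMI 1640 with 10% heat-inactivated horse serum and 5% FBS. Differentiation ran in medium with 0.5% serum plus NGF 2.5 ng/ml, with compound at 0–10 μM for 96 h. Neurite outgrowth was scored. Data are mean±sem of at least 5 experiments, each in triplicate.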

[8] = Cytotoxicity against human SUM159 cells assessed as reduction in cell viability after 24 hrs in presence of 10% fetal calf serum by MTS assay; assay type: functional, cell-based; details: SUM-159-PT; method in brief: as §2
[9] = target: Sigma non-opioid intracellular receptor 1 (Rattus norvegicus) (UniProt Q9R0C9); test: Antagonist activity at sigma 1 receptor in rat PC12 cells assessed as inhibition of PRE-084-mediated NGF-induced neurite outgrowth at 0.25 to 2.5 uM after 96 hrs; assay type: cell-based; details: PC-12
Method in brief: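 PC12 cells in differentiation medium with NGF 2.5 ng/ml. The S1R agonist PRE-084 (5, 10, 25 μM; 10 mM stock in apyrogenic water) was given alone or with compound at 0.25 or 2.5 μM. NGF-induced neurite outgrowth was scored. Data are mean±sem of at least 5 experiments, each in triplicate.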

[10] = Cytotoxicity against human Capan2 cells assessed as reduction in cell viability after 24 hrs in presence of 10% fetal calf serum by MTS assay; assay type: functional, cell-based; details: Capan-2, 24 h; method in brief: as §2
[11] = Induction of apoptosis in human Paca3 cells assessed as late apoptotic cells in absence of 10% fetal calf serum at 10 uM after 24 hrs by annexin V-FITC/propidium iodide staining-based flow cytometry (reference value: 4.6 +/- 0.5%); assay type: functional
[12] = Cytotoxicity against human Paca3 cells assessed as reduction in cell viability after 48 hrs in presence of 10% fetal calf serum by MTS assay; assay type: functional, cell-based; details: Paca3, 48 h; method in brief: as §2
U-87MG ATCC = test: Cytotoxicity against human U87 cells assessed as reduction in cell viability after 48 hrs in presence of 10% fetal calf serum by MTS assay; assay type: functional, cell-based; method in brief: as §2
[13] = Induction of apoptosis in human Paca3 cells assessed as necrotic cells in absence of 10% fetal calf serum at 10 uM after 24 hrs by annexin V-FITC/propidium iodide staining-based flow cytometry (reference value: 0.8 +/- 0.6%); assay type: functional
[14] = Displacement of [3H]-DTG from sigma 2 receptor in rat liver after 120 mins by scintillation counting analysis
Method in brief: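 Rat liver homogenate (150 µg) incubated 120 min at room temperature with 3 nM [³H]-DTG in 50 mM Tris-HCl pH 8.0. (+)-Pentazocine 100 nM masked S1R; haloperidol 10 µM defined nonspecific binding. Ki by Cheng–Prusoff from IC50.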

LNCaP = test: Cytotoxicity against human LNCAP cells assessed as reduction in cell viability after 48 hrs in presence of 10% fetal calf serum by MTS assay; assay type: functional, cell-based; method in brief: as §2
PC-3 = test: Cytotoxicity against human PC3 cells assessed as reduction in cell viability after 48 hrs in presence of 10% fetal calf serum by MTS assay; assay type: functional, cell-based; method in brief: as §2
[15] = Induction of apoptosis in human Paca3 cells assessed as early apoptotic cells in presence of 10% fetal calf serum at 25 uM after 24 hrs by annexin V-FITC/propidium iodide staining-based flow cytometry (reference value: 5.6 +/- 0.3%); assay type: functional
Paca3 [16] = test: Induction of apoptosis in human Paca3 cells assessed as cleaved form of caspase 3 at 10 uM after 24 hrs in absence of 10% fetal calf serum by Western blot analysis; assay type: functional, cell-based
Method in brief: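 PaCa3 cells starved 24 h without FCS, then exposed to 10 μM. Cleaved caspase 3 detected by western blot. Membranes blocked with 5% milk in T-TBS, primary antibody overnight at 4 °C, then secondary antibody, chemiluminescent detection.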

Paca3 [17] = test: Induction of apoptosis in human Paca3 cells assessed as cleaved form of caspase 3 at 25 uM after 24 hrs in presence of 10% fetal calf serum by Western blot analysis; assay type: functional, cell-based
Method in brief: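 PaCa3 cells in 10% serum medium, exposed 24 h to 25 μM. Cleaved caspase 3 detected by western blot. Membranes blocked with T-TBS (0.1% Tween) and 5% non-fat milk, primary antibody overnight at 4 °C, then secondary antibody, chemiluminescent detection. Two independent experiments.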

[18] = Induction of apoptosis in human Paca3 cells assessed as viable cells in absence of 10% fetal calf serum at 10 uM after 24 hrs by annexin V-FITC/propidium iodide staining-based flow cytometry (reference value: 91.1 +/- 0.7%); assay type: functional
Capan-2 = test: Cytotoxicity against human Capan2 cells assessed as reduction in cell viability after 48 hrs in presence of 10% fetal calf serum by MTS assay; assay type: functional, cell-based; method in brief: as §2
MDA-MB-231 = test: Cytotoxicity against human MDA-MB-231 cells assessed as reduction in cell viability after 48 hrs in presence of 10% fetal calf serum by MTS assay; assay type: functional, cell-based; method in brief: as §2
SUM-159-PT = test: Cytotoxicity against human SUM159 cells assessed as reduction in cell viability after 48 hrs in presence of 10% fetal calf serum by MTS assay; assay type: functional, cell-based; method in brief: as §2
[19] = Cytotoxicity against human U87 cells assessed as reduction in cell viability after 24 hrs in absence of 10% fetal calf serum by MTS assay; assay type: functional, cell-based, U-87MG ATCC; details: U-87 MG; method in brief: as §1

Chain of Sigma non-opioid intracellular receptor 1 (Rattus norvegicus) (Q9R0C9 whole entry): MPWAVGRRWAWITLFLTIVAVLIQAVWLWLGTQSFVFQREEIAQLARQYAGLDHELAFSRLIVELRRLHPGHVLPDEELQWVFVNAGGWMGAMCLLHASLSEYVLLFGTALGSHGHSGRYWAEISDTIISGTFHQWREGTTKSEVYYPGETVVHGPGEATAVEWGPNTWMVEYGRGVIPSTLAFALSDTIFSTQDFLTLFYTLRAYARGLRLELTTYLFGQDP

C/C(=C\CN1CCC(Cc2ccccc2)CC1)c1ccc2ccccc2c1
Activity [1]: 0.4% | IC50 [2]: 9.58 µM | Activity [3]: 22.4% | Activity [4]: 10.9% | IC50 [5]: 61.1 µM | IC50 [6]: 50.6 µM | inhibition [7]: Active | IC50 [8]: 58.3 µM | inhibition [9]: Active | IC50 [10]: 52.6 µM | Activity [11]: 17.2% | IC50 [12]: 28.7 µM | Activity (U-87MG ATCC): Active | Activity [13]: 0.3% | Ki [14]: 0.022 µM | Activity (LNCaP): Active | Activity (PC-3): Active | Activity [15]: 43.1% | Activity (Paca3 [16]): Active | Activity (Paca3 [17]): Active | Activity [18]: 71.6% | Activity (Capan-2): Active | Activity (MDA-MB-231): Active | Activity (SUM-159-PT): Active | IC50 [19]: 10.5 µM
